The source of these data is ChEMBL document CHEMBL1671700, “Structure-activity analysis of vinylogous urea inhibitors of human immunodeficiency virus-encoded ribonuclease H” (Antimicrob Agents Chemother, 2010).

pIC50: −log10 of the molar value. The source made the active and inactive calls. No cut-off for these calls is given here. Where only a bound is given, the exact number is not on record here.

For data set [1], the target named is T1, Human immunodeficiency virus type 1 reverse transcriptase (Human immunodeficiency virus 1, UniProt Q72547). Description: Inhibition of RNase H activity of HIV-1 HXB2 reverse transcriptase p66/p51 after 10 mins by fluorescence spectrophotometry. The gist of the method:
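His-p66/His-p51 RT from HIV-1 HXB2, 250 ng, with 250 nM 18-nt 3′-fluorescein RNA annealed to 5′-dabsyl DNA. Hydrolysis started by adding hybrid. 37°C, fluorescence (ex 475/em 520 nm) read every minute for 10 min. Percent inhibition from initial rates, plotted against log concentration. Triplicate.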

Data set [2] deals with Human immunodeficiency virus type 1 reverse transcriptase (Human immunodeficiency virus 1) (UniProt Q72547). Description: Binding affinity to HIV-1 HXB2 reverse transcriptase p66/p51 assessed as changes in enzyme orientation on polypurine tract-containing RNA-DNA hybrid by FRET assay. The gist of the method: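 Single-molecule FRET. Substrate: 21-nt PPT:D2 RNA-DNA primer annealed at 1.2:1 to a biotinylated 50-nt DNA template. Cy5 acceptor near the template 3′ end; Cy3 donor on the RNase H C terminus of p66. His-p66/His-p51 RT is from the HXB2 isolate. Inhibitor was added at 10 μM final.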

The target is the same in data set [3]. Description: Inhibition of DNA-dependent DNA polymerase activity of HIV1 HXB2 reverse transcriptase p66/p51at 50 uM after 10 mins by fluorescence spectrophotometry.
Data set [4] concerns Human immunodeficiency virus 1. In words: Antiviral activity against HIV-1 isolate RF infected in human CEM-SS cells assessed as inhibition of virus induced cytopathic effect by XTT assay. The class given is functional, organism-based. As to conditions: Human immunodeficiency virus 1, isolate RF. The gist of the method: (§1)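 HIV-1 RF isolate in human T-cell line CEM-SS; XTT-based cell viability read-out following Weislow et al.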
(In general: Cytopathic effects are the visible damage that an infection or toxin causes in cultured cells.)

A short description of data set [5]: Cytotoxicity against human CEM-SS cells by XTT assay. It counts as cell-based. The gist of the method: as §1
A general note: Tetrazolium dyes change colour on reduction, which living cells bring about.

The target in data set [6] is Human immunodeficiency virus type 1 reverse transcriptase (Human immunodeficiency virus 1) (UniProt Q72547). Description: Inhibition of RNase H activity of HIV-1 HXB2 reverse transcriptase p66/p51 preincubated with compound and RNA-DNA hybrid substrate followed by addition of magnesium ions.
Data set [7] shares this target. Description: Inhibition of RNase H activity of HIV-1 HXB2 reverse transcriptase p66/p51 pre-incubated with RNA-DNA hybrid followed by addition of compound and magnesium ions.
Data set [8] has the same target. In words: Binding affinity to HIV-1 HXB2 reverse transcriptase p66/p51 at increased temperature by Van't Hoff analysis. The gist of the method:
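His-p66/His-p51 RT (4 nM) and RNA-DNA hybrid (250 nM) were run at 20, 25, 30 and 35°C. The reaction was started with substrate, incubated 30 min and quenched with EDTA. Product fluorescence was read, with quadruplicate dose-response curves at each temperature. Ki was fitted as v_i/v_o = 1/[1 + ([I]/Ki)], simple nontight-binding inhibition.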

The target of data set [9] is T1, Human immunodeficiency virus type 1 reverse transcriptase. In words: Inhibition of RNase H activity of HIV-1 reverse transcriptase. The procedure, abridged:
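Recombinant His-p66/His-p51 RT (HXB2) was mixed with inhibitor in DMSO, then the reaction was started with 18-bp hybrid (3′-fluorescein RNA/5′-dabsyl DNA). Run at 37°C for 10 min, read ex 475/em 520 nm every minute. IC50 from initial-rate % inhibition vs log[inhibitor], triplicate.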

For another data set, the target named is Reverse transcriptase (Human immunodeficiency virus 2, UniProt Q06347). Description: Inhibition of RNase H activity of HIV-2 reverse transcriptase.
Sequence of Reverse transcriptase (Q06347 whole entry): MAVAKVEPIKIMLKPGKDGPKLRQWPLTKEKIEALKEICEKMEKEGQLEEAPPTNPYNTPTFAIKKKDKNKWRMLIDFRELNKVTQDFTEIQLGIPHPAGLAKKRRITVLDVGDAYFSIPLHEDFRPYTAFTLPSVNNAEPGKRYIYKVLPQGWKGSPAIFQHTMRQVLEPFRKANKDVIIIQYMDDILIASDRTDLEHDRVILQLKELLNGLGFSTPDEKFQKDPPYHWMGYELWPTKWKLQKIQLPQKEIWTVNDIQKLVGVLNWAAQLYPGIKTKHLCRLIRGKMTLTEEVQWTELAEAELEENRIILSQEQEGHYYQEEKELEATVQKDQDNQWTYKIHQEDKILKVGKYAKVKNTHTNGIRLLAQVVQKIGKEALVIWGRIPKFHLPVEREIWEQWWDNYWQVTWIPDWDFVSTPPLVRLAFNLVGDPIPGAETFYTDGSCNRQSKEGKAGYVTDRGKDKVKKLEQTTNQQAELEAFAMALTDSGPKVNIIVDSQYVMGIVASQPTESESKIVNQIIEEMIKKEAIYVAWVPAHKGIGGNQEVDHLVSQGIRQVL

On to `NC(=O)c1ccsc1N`, for which, in data set [1], the negative logarithm of the IC50 (pIC50) – broadly, the IC50 on a negative log10 scale, so that one unit is a factor of ten – was less than 3.30.

`Cc1sc2nc(-c3ccc([N+](=O)[O-])cc3)[nH]c(=O)c2c1C`: in data set [1], the pIC50 was 6.07. For the same molecule, the outcome in [2] was Active. Besides, the inhibition entry in [3] is “inactive”. Consider `COc1ccccc1NC(=O)c1c(NC(=O)Cc2ccccc2)sc2c1CCCCC2`, for which the pIC50 in data set [1] was less than 3.30; in data set [4] it was 4.27. Besides, the midpoint of cytotoxicity in [5], the CC50, lay at 141 µM.

For the molecule `Cc1sc(NC(=O)C2CCCO2)c(C(N)=O)c1C` (centres undefined), the pIC50 in data set [1] was 4.56. `COc1ccc(-c2nc3sc(C)c(C)c3c(=O)[nH]2)cc1` showed a pIC50 in data set [1] of less than 4.00. Same read-out and setting: the result for `Cc1ccc(C(=O)Nc2sc(C)c(C)c2C(N)=O)cc1` reads 5.55; that for `NC(=O)c1c(N)sc2c1CCCC2`, 4.85. Same read-out and setting: the result for `NC(=O)c1c(N)sc2c1CCCCCC2` reads less than 3.30. As for `NC(=O)c1c(N)sc2c1CCCCC2`, the inhibition result in [6] is “Active”. In data set [7], the inhibition result was “inactive”. Further, in data set [4], the pIC50 was 5.37. Half-maximal cytotoxicity in data set [5] (CC50) was put at 19.9 µM. For the same molecule, the result in data set [8] was inactive. Moreover, in [2], the outcome was Active. In the case of `O=C(Nc1sc2c(c1C(=O)Nc1cccc3ccccc13)CCCCC2)c1ccccc1F`, the negative-log IC50 (pIC50) in data set [1] was less than 3.30. In the case of `CC(C)c1ccc(O)c(=O)c(O)c1` [BETA-THUJAPLICINOL], the pIC50 (in [9]; at Reverse transcriptase) was 6.60 each time. Further, the result in data set [8] was inactive.

For the molecule `CCOc1ccc(NC(=O)c2c(NC(=O)c3ccco3)sc3c2CCCCC3)cc1`, the pIC50 in data set [1] was 5.38. Same read-out and setting: to `NC(=O)c1c(N)sc2c1CCC2` belongs less than 3.30; to `Cc1cc(Cl)ccc1CCC(=O)Nc1sc(C)c(C)c1C(N)=O`, less than 3.30; to `Cc1sc(NC(=O)c2ccc(Br)o2)c(C(N)=O)c1C`, 5.77. With `Cc1sc(NC(=O)c2ccc3c(c2)OCO3)c(C(N)=O)c1C`, the pIC50 in data set [1] is 5.29; in data set [4], 4.72. Moreover, half-maximal cytotoxicity in data set [5] (CC50) was put at 38 µM. Regarding `Cc1ccc(NC(=O)c2c(NC(=O)c3ccccc3F)sc3c2CCCCC3)cc1`, in [1], the pIC50 is less than 3.30. In [1], `Cc1sc2nc(-c3ccccc3)[nH]c(=O)c2c1C` had a pIC50 of less than 4.00.

The molecule `Cc1sc(NC(=O)C2CC3CCC2C3)c(C(N)=O)c1C` (centres undefined) showed a pIC50 in data set [1] of 4.68. On the same count and under the same terms, to `Cc1onc(-c2ccccc2)c1C(=O)Nc1sc(C)c(C)c1C(N)=O` belongs 5.54. In [1], `Cc1sc(NC(=O)c2cccc([N+](=O)[O-])c2)c(C(N)=O)c1C` gave a pIC50 of 5.89. The outcome in data set [2] was Active.

`NC(=O)c1c(NC(=O)COc2ccccc2)sc2c1CCCCC2` gave a negative logarithm of the IC50 (pIC50) in [1] of 5.16. `CCOc1ccc(NC(=O)c2c(NC(=O)c3ccccc3)sc3c2CCCCC3)cc1` had a negative logarithm of the IC50 (pIC50) in data set [1] of less than 3.30. Same read-out and setting: to `Cc1sc(NC(=O)c2ccco2)c(C(N)=O)c1C` belongs 5.47; to `Cc1sc(N)c(C(N)=O)c1C`, less than 3.30.
